# Activity calls are given as the source filed them. No cut-off for these calls is given here.
# Experiments:
# Mus musculus [1] = organism: Mus musculus; assay: Analgesic activity in mouse by Eddy hot-plate method; format: functional
# Rhesus monkey [2] = assay: Psychotomimetic activity in morphine-dependent nonwithdrawn rhesus monkey assessed as antagonist activity by measuring precipitation of withdrawal symptoms at 2 to 4 mg/kg; format: organism-based, Macaca mulatta; set-up: dose 2-4 mg/kg; conditions: in vivo
# Rhesus monkey [3] = assay: Toxicity in rhesus monkey assessed as physical drug dependence liability at 2 to 4 mg/kg by single dose suppression analysis; format: organism-based, Macaca mulatta; set-up: dose 2-4 mg/kg; conditions: in vivo
# Procedure, shortened: (§1)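 Rhesus monkeys addicted to morphine; single-dose suppression study scoring whether the test dose supports morphine dependence, i.e. suppresses withdrawal signs. Dose range 2-4 or 2-8 mg/kg, as given in each line.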
# Mus musculus [4] = assay: Analgesic activity in sc dosed mouse by Eddy hot-plate method; format: functional
# Rhesus monkey [5] = assay: Psychotomimetic activity in morphine-dependent nonwithdrawn rhesus monkey assessed as antagonist activity by measuring precipitation of withdrawal symptoms at 2 to 8 mg/kg; format: organism-based, Macaca mulatta; set-up: dose 2-8 mg/kg; conditions: in vivo
# Rhesus monkey [6] = assay: Toxicity in rhesus monkey assessed as physical drug dependence liability at 2 to 8 mg/kg by single dose suppression analysis; format: organism-based, Macaca mulatta; set-up: dose 2-8 mg/kg; conditions: in vivo; procedure, shortened: as §1
Structure (SMILES),ED50 (Mus musculus [1]),other results
COc1ccc2c3c1O[C@H]1[C@@H](O)C=C[C@H]4[C@@H](C2)N(C)CC[C@@]341 [CODEINE],7.5 mg/kg,–
CC1CCN(C)CCc2ccc(O)cc21 (configuration not stated),12.5 mg/kg,–
CC(C)=CCN1CCC2CC(C1)c1ccccc12 (configuration not stated),inactive,–
CCCN1CCC2CC(C1)c1ccccc12 (configuration not stated),16.2 mg/kg,–
CN1CC[C@]23c4c5ccc(O)c4O[C@H]2[C@@H](O)C=C[C@H]3[C@H]1C5 [MORPHINE],1.2 mg/kg,–
C=CCN1CCC2CC(C1)c1ccccc12 (configuration not stated),19.4 mg/kg,–
c1ccc(CCN2CCC3CC(C2)c2ccccc23)cc1 (configuration not stated),8.8 mg/kg,–
CN1CCC2CC1Cc1ccccc12 (configuration not stated),11.2 mg/kg,–
CN1CCC2CC(C1)c1ccccc12 (configuration not stated),4.2 mg/kg,Activity (Rhesus monkey [2]): Non-toxic; Activity (Rhesus monkey [3]): Non-toxic; ED50 (Mus musculus [4]): 8.2 mg/kg
CN1CC[C@@H]2CC1Cc1ccc(O)cc12,4.5 mg/kg,–
c1ccc2c(c1)C1CCNCC2C1 (configuration not stated),4.9 mg/kg,Activity (Rhesus monkey [5]): Non-toxic; ED50 (Mus musculus [4]): 6.1 mg/kg; Activity (Rhesus monkey [6]): Non-toxic
